Measured values from ChEMBL document CHEMBL1255566, “Rigid analogues of the α2-adrenergic blocker atipamezole: small changes, big consequences” (J Med Chem, 2010).

What was measured:
[1] = target: T1, Alpha-2A adrenergic receptor (Homo sapiens, UniProt P08913); experiment: Displacement of [3H]-RX821002 from human adrenergic alpha2A receptor expressed in rat C6 cells after 120 mins by liquid scintillation counting; type: cell-based
T1 sequence (P08913 whole entry): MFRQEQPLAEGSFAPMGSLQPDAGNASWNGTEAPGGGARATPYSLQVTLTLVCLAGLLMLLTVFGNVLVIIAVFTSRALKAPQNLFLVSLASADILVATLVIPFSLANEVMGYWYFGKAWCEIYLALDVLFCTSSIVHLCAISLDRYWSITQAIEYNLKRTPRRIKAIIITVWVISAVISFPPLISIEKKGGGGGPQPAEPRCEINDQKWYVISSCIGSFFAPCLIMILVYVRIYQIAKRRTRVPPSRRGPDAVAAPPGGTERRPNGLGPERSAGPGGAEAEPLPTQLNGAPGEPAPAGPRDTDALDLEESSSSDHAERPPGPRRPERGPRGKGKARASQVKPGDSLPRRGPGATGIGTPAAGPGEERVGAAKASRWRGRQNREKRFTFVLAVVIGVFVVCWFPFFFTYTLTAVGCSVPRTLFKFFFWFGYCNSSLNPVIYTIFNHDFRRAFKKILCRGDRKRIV
Procedure, shortened: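 Competition binding at human α2A receptors expressed in C6 glial cells. Affinity values are means ± SEM of at least two experiments, each in duplicate.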

[2] = target: T2, Alpha-1B adrenergic receptor (Homo sapiens, UniProt P35368); experiment: Displacement of [3H]-prazosin from human adrenergic alpha-1b receptor expressed in CHO cells after 120 mins by liquid scintillation counting; type: cell-based
T2 sequence (P35368 whole entry): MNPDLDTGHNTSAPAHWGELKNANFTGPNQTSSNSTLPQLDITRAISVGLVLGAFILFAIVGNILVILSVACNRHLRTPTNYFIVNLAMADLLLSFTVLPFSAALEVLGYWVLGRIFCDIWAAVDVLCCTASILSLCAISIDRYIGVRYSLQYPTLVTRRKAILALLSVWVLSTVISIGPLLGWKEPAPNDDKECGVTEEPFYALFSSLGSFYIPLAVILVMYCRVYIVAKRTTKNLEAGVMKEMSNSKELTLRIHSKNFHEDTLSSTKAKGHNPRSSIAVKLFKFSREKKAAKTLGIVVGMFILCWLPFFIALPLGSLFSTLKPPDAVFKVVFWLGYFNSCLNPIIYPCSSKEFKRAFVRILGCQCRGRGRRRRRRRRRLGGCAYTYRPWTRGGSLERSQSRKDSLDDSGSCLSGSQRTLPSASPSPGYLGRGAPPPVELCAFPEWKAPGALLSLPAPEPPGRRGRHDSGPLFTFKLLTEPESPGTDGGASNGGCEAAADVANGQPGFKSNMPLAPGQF
Procedure, shortened: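 Competition binding at human α1b receptors stably expressed in CHO cells. Affinity values are means ± SEM of at least two experiments, each in duplicate.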

[3] = target: T3, Alpha-2C adrenergic receptor (Homo sapiens, UniProt P18825); experiment: Displacement of [3H]-RX821002 from human adrenergic Alpha-2C receptor expressed in rat C6 cells after 120 mins by liquid scintillation counting; type: cell-based
T3 sequence (P18825 whole entry): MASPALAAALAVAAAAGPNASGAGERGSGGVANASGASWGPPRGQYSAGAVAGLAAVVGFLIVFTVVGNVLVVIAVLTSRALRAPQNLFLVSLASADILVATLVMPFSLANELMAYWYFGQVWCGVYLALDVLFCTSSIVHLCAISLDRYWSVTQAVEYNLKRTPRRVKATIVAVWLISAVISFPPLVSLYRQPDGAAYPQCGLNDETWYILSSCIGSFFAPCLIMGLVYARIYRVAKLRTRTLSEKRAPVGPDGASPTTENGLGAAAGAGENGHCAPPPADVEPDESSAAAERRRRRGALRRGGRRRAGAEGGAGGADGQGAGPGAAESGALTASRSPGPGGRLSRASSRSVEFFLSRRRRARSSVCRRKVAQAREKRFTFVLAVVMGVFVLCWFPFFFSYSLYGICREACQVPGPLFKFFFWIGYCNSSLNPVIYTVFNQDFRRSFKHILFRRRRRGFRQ

[4] = target: T4, Alpha-2B adrenergic receptor (Homo sapiens, UniProt P18089); experiment: Displacement of [3H]-RX821002 from human adrenergic alpha2B receptor expressed in rat C6 cells after 120 mins by liquid scintillation counting; type: cell-based
T4 sequence (P18089 whole entry): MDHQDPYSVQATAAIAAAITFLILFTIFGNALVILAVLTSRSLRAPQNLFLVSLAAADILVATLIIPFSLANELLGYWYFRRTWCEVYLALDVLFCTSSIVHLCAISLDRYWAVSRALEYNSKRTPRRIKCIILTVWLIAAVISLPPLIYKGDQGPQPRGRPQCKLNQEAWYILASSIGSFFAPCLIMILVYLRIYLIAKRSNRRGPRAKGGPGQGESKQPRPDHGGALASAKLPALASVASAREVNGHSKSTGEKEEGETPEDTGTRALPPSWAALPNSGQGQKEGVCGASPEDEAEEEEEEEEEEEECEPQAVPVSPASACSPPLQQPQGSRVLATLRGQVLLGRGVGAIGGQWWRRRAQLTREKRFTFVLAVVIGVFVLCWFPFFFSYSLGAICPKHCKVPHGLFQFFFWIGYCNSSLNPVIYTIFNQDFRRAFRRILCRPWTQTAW

Mus musculus [5] = experiment: Antihypothermic activity in po dosed NMRI mouse assessed as inhibition of guanabenz-induced hypothermia administered 35 mins before guanabenz challenge measured after 25 mins; type: functional
Procedure, shortened: (§1)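 Mice got the compound by intraperitoneal injection or oral gavage before guanabenz challenge, and reversal of guanabenz-induced hypothermia was scored. Five animals were tested per dose. ED50 is the dose giving an inhibitory effect in 50% of guanabenz-treated animals, with 95% confidence limits.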

Mus musculus [6] = experiment: Antihypothermic activity in ip dosed NMRI mouse assessed as inhibition of guanabenz-induced hypothermia administered 5 mins before guanabenz challenge measured after 25 mins; type: functional; procedure, shortened: as §1
Mus musculus [7] = experiment: Ratio of ED50 for santihypothermic activity in po dosed NMRI mouse to ED50 for antihypothermic activity in ip dosed NMRI mouse; type: functional
Procedure, shortened: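 Guanabenz-induced hypothermia in mice, five animals per dose. ED50 (the dose inhibiting hypothermia in 50% of guanabenz-treated animals) was obtained after oral gavage and after intraperitoneal injection, and the ratio po/ip was then calculated.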

[8] = target: T5, Alpha-2A adrenergic receptor (Homo sapiens) (UniProt P08913); experiment: Antagonist activity at human adrenergic alpha2A receptor expressed in CHO cells assessed as inhibition of adrenaline-induced [35S]GTPgammaS binding after 30 mins by scintillation counting; type: functional, cell-based
T5 sequence (whole entry): T1 sequence (P08913 whole entry)
Procedure, shortened: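 Inhibition of adrenaline-stimulated [35S]GTPγS binding in CHO cells expressing human α2A receptors. Compounds were also run alone to check for any stimulation of [35S]GTPγS binding. Antagonist potency is reported as pKB, taken as the potency that inhibits 50% of adrenaline-induced binding.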

[9] = Mus musculus, NMRI, po, read-out: ED50
[10] = Mus musculus, NMRI, ip, read-out: ED50

Structure (SMILES)	Ki [1]	Ki [2]	Ki [3]	Ki [4]	pKb [8]	ED50 (Mus musculus [5]; [9])	ED50 (Mus musculus [6]; [10])	Ratio ED50 (Mus musculus [7])	ED50 (Mus musculus [5])	ED50 (Mus musculus [6])
CC[C@H]1[C@@H]2c3ccccc3C[C@]12c1c[nH]cn1	0.138 nM	16.6 nM	0.17 nM	0.182 nM	–	–	–	–	–	–
CCC[C@H]1c2ccccc2[C@H]2C[C@]21c1c[nH]cn1 (relative stereo)	0.851 nM	8.91 nM	1.48 nM	2.29 nM	8.7	0.12 mg/kg	0.1 mg/kg	1.2	–	–
CO[C@@H]1c2ccccc2[C@H]2C[C@]21c1cnc[nH]1 (relative stereo)	11.7 nM	912 nM	66.1 nM	24 nM	–	–	–	–	–	–
CO[C@H]1c2ccccc2[C@H]2C[C@]21c1c[nH]cn1 (relative stereo) [listing 1 of 2 here]	1.74 nM	102 nM	5.75 nM	7.76 nM	–	–	–	3.1	0.28 mg/kg	0.09 mg/kg
CO[C@@H]1c2ccccc2[C@H]2C[C@]21c1c[nH]cn1 (relative stereo)	–	–	–	–	6.9	–	–	–	–	–
CO[C@H]1c2ccccc2[C@H]2C[C@]21c1c[nH]cn1 (relative stereo) [listing 2 of 2 here]	–	–	–	–	8.28	–	–	–	–	–
CO[C@H]1c2ccccc2[C@H]2C[C@]21c1c[nH]cn1 (stereo in doubt; (+)-3) [listing 1 of 2 here]	0.562 nM	63.1 nM	1.95 nM	2.82 nM	–	–	–	2.3	0.07 mg/kg	0.03 mg/kg
CO[C@H]1c2ccccc2[C@H]2C[C@]21c1c[nH]cn1 (stereo in doubt; (+)-3) [listing 2 of 2 here]	–	–	–	–	8.54	–	–	–	–	–
c1ccc2c(c1)[C@H]1C[C@@]1(c1c[nH]cn1)C21CC1 (stereo in doubt; (+)-10) [listing 2 of 2 here]	–	–	–	–	8.88	–	–	–	–	–
CO[C@H]1c2ccccc2[C@H]2C[C@]21c1c[nH]cn1 (stereo in doubt; (-)-3) [listing 1 of 2 here]	55 nM	1780 nM	195 nM	145 nM	–	–	–	–	–	–
CO[C@H]1c2ccccc2[C@H]2C[C@]21c1c[nH]cn1 (stereo in doubt; (-)-3) [listing 2 of 2 here]	–	–	–	–	6.44	–	–	–	–	–
c1ccc2c(c1)[C@H]1C[C@@]1(c1c[nH]cn1)C21CC1 (stereo in doubt; (-)-10) [listing 2 of 2 here]	–	–	–	–	7.75	–	–	–	–	–

Further lines, with some results ahead:

Ki [1]	Ki [2]	Ki [3]	Ki [4]	pKb [8]	Structure (SMILES)	ED50 (Mus musculus [5]; [9])	ED50 (Mus musculus [6]; [10])	Ratio ED50 (Mus musculus [7])	ED50 (Mus musculus [5])	ED50 (Mus musculus [6])
0.407 nM	3.55 nM	0.437 nM	0.347 nM	9.24	CCC[C@H]1[C@@H]2c3ccccc3C[C@]12c1c[nH]cn1	0.33 mg/kg	0.1 mg/kg	3.3	–	–
0.174 nM	33.1 nM	0.295 nM	0.204 nM	9.67	C[C@H]1[C@@H]2c3ccccc3C[C@]12c1c[nH]cn1	0.19 mg/kg	0.06 mg/kg	3.2	–	–
3.98 nM	11.5 nM	1.55 nM	6.46 nM	–	CCCO[C@H]1c2ccccc2[C@H]2C[C@]21c1cnc[nH]1 (relative stereo)	–	–	–	–	–
–	–	–	–	8.16	CCCO[C@H]1c2ccccc2[C@H]2C[C@]21c1c[nH]cn1 (relative stereo)	0.12 mg/kg	0.29 mg/kg	0.4	–	–
45.7 nM	316 nM	89.1 nM	11.7 nM	6.88	CC(C)O[C@H]1c2ccccc2[C@H]2C[C@]21c1c[nH]cn1 (relative stereo)	–	–	–	–	–
0.219 nM	6.17 nM	0.537 nM	0.692 nM	–	C[C@H]1c2ccccc2[C@H]2C[C@]21c1cnc[nH]1 (relative stereo)	–	–	–	–	–
–	–	–	–	9.54	C[C@H]1c2ccccc2[C@H]2C[C@]21c1c[nH]cn1 (relative stereo)	0.009 mg/kg	0.006 mg/kg	1.5	–	–
0.0692 nM	1.32 nM	0.178 nM	0.115 nM	–	c1ccc2c(c1)C[C@]1(c3c[nH]cn3)C[C@H]21 (stereo in doubt; 1) [listing 1 of 2 here]	–	–	4	0.12 mg/kg	0.03 mg/kg
–	–	–	–	9.78	c1ccc2c(c1)C[C@]1(c3c[nH]cn3)C[C@H]21 (stereo in doubt; 1) [listing 2 of 2 here]	–	–	–	–	–
0.603 nM	14.8 nM	2.69 nM	3.72 nM	–	c1ccc2c(c1)[C@H]1C[C@@]1(c1c[nH]cn1)C21CC1 (stereo in doubt; 10) [listing 1 of 2 here]	–	–	3.7	–	0.06 mg/kg
–	–	–	–	9.05	c1ccc2c(c1)[C@H]1C[C@@]1(c1c[nH]cn1)C21CC1 (stereo in doubt; 10) [listing 2 of 2 here]	–	–	–	–	–
0.331 nM	18.2 nM	2.14 nM	1.91 nM	–	c1ccc2c(c1)[C@H]1C[C@@]1(c1c[nH]cn1)C21CC1 (stereo in doubt; (+)-10) [listing 1 of 2 here]	–	–	2.8	0.22 mg/kg	0.08 mg/kg
0.0282 nM	1.05 nM	0.129 nM	0.11 nM	–	c1ccc2c(c1)C[C@]1(c3c[nH]cn3)C[C@H]21 (stereo in doubt; (-)-1) [listing 1 of 2 here]	–	–	5	0.04 mg/kg	0.008 mg/kg
–	–	–	–	10.2	c1ccc2c(c1)C[C@]1(c3c[nH]cn3)C[C@H]21 (stereo in doubt; (-)-1) [listing 2 of 2 here]	–	–	–	–	–
3.89 nM	97.7 nM	20.4 nM	6.76 nM	–	c1ccc2c(c1)[C@H]1C[C@@]1(c1c[nH]cn1)C21CC1 (stereo in doubt; (-)-10) [listing 1 of 2 here]	–	–	10.4	1.87 mg/kg	0.18 mg/kg
1.86 nM	1950 nM	4.17 nM	2.24 nM	–	CCC1(c2cnc[nH]2)Cc2ccccc2C1 [ATIPAMEZOLE]	–	–	–	–	–
